Source: EPA's CvTdb concentration-time database

Legend:
Rat [1] = assay: concentration in kidney after dosing; details: 12 h; dosed: Fluorotelomer alcohol 8+2; 24 mg/kg; oral; Male; Harlan Sprague Dawley
Rat [2] = assay: concentration in liver after dosing; details: 1 h; dosed: Fluorotelomer alcohol 8+2; 24 mg/kg; oral; Male; Harlan Sprague Dawley
Rat [3] = assay: concentration in brain after dosing; details: 12 h; dosed: Fluorotelomer alcohol 8+2; 24 mg/kg; oral; Male; Harlan Sprague Dawley
Rat [4] = assay: concentration in liver after dosing; details: 0.5 h; dosed: Fluorotelomer alcohol 8+2; 24 mg/kg; oral; Male; Harlan Sprague Dawley
Rat [5] = assay: concentration in brain after dosing; details: 0.5 h; dosed: Fluorotelomer alcohol 8+2; 24 mg/kg; oral; Male; Harlan Sprague Dawley
Rat [6] = assay: concentration in liver after dosing; details: 1 h; dosed: Fluorotelomer alcohol 8+2; 24 mg/kg; oral; Male; Harlan Sprague Dawley; remark: listed apart in the source
Rat [7] = assay: concentration in kidney after dosing; details: 1 h; dosed: Perfluorohexanoic Acid; 80 mg/kg; oral; Male; Harlan Sprague Dawley
Rat [8] = assay: concentration in kidney after dosing; details: 3 h; dosed: Perfluorohexanoic Acid; 80 mg/kg; oral; Female; Harlan Sprague Dawley
Rat [9] = assay: concentration in plasma after dosing; details: dosed: Perfluorohexanoic Acid, 40 mg/kg, oral, Male, Harlan Sprague Dawley
Rat [10] = assay: concentration in plasma after dosing; details: dosed: Perfluorohexanoic Acid, 40 mg/kg, oral, Male, Harlan Sprague Dawley; remark: listed apart in the source
Rat [11] = assay: concentration in plasma after dosing; details: 0.25 h; dosed: Perfluorohexanoic Acid; 40 mg/kg; iv; Male; F344
Rat [12] = assay: concentration in plasma after dosing; details: 1.5 h; dosed: Perfluorohexanoic Acid; 40 mg/kg; iv; Male; F344
Rat [13] = assay: concentration in plasma after dosing; details: 5 min; dosed: Gemfibrozil; 100 mg/kg; oral; Male; Sprague-Dawley
Rat [14] = assay: concentration in plasma after dosing; details: 18 h; dosed: Gemfibrozil; 50 mg/kg; oral; Male; Sprague-Dawley
Rat [15] = assay: concentration in plasma after dosing; details: 5 min; dosed: Gemfibrozil; 50 mg/kg; oral; Male; Sprague-Dawley
human [16] = assay: concentration in expired air after dosing; details: dosed: trichloroethylene, 100 ppm, inhalation, duration: 4 hr, person
In short: (§1)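 Points were largely digitised from plot screenshots with WebPlotDigitizer or otherwise copied from tables, and they remain in the units each source reported. They come from published in vivo toxicokinetic studies and two structured collections. Sampling and analytical methods follow each source and were often not reported.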

human [17] = assay: concentration in blood after dosing; negative times count back from the end of exposure; details: dosed: trichloroethylene, 100 ppm, inhalation, person
In short: as §1

Rat [18] = assay: concentration in brain after dosing; details: 6 h; dosed: Perfluorooctane Sulfonate; 20 mg/kg; oral; Female; F344
Rat [19] = assay: concentration in liver after dosing; details: 3360 h; dosed: Perfluorooctane Sulfonate; 20 mg/kg; oral; Male; Harlan Sprague Dawley
Rat [20] = assay: concentration in plasma after dosing; details: dosed: Perfluorooctane Sulfonate, 2 mg/kg, iv, Female, Harlan Sprague-Dawley
Rat [21] = assay: concentration in liver after dosing; details: 1848 h; dosed: Perfluorooctane Sulfonate; 2 mg/kg; oral; Female; Harlan Sprague Dawley
Rat [22] = assay: concentration in plasma after dosing; details: dosed: Perfluorooctane Sulfonate, 2 mg/kg, iv, Male, F344
Rat [23] = assay: concentration in plasma after dosing; details: 3360 h; dosed: Perfluorooctane Sulfonate; 2 mg/kg; oral; Female; Harlan Sprague Dawley
Rat [24] = assay: concentration in kidney after dosing; details: 864 h; dosed: Perfluorooctane Sulfonate; 20 mg/kg; oral; Female; F344
Rat [25] = assay: concentration in plasma after dosing; details: 6 h; dosed: Perfluorooctane Sulfonate; 2 mg/kg; oral; Female; Harlan Sprague Dawley

O=C(O)CCC(F)(F)C(F)(F)C(F)(F)C(F)(F)C(F)(F)C(F)(F)C(F)(F)F [Fluorotelomer acid 7+3]
Details | concentration in brain [ng/g] | concentration in kidney [ng/g] | concentration in liver [ng/g]
Rat [1] | – | 751 | –
Rat [2] | – | – | 693
Rat [3] | 98.2 | – | –
Rat [4] | – | – | 347
Rat [5] | 81.2 | – | –
Rat [6] | – | – | 588

O=C(O)C(F)(F)C(F)(F)C(F)(F)C(F)(F)C(F)(F)F [Perfluorohexanoic Acid]
Details | concentration in kidney [ng/g] | concentration in plasma [ng/mL]
Rat [7] | 86000 | –
Rat [8] | 38000 | –
Rat [11] | – | 6480
Rat [12] | – | 320

concentration in plasma [ng/mL]
Details | 0.25 h | 1 h | 6 h | 24 h
Rat [9] | 54000 | – | 31300 | –
Rat [10] | – | 51400 | – | 2400

Cc1ccc(C)c(OCCCC(C)(C)C(=O)O)c1 [Gemfibrozil]
Details | concentration in plasma [ng/mL]
Rat [13] | 1930
Rat [14] | 1510
Rat [15] | 2350

ClC=C(Cl)Cl [trichloroethylene]
human [16]
Details | concentration in expired air
0 h | 1940 nM
0.053 h | 22.4 ppm
0.17 h | 302 nM
0.2372 h | 3.23 ppm
0.3175 h | 7.33 ppm
0.4773 h | 6.01 ppm
0.5 h | 200 nM
0.5703 h | 2.6 ppm
0.97 h | 1.56 ppm
1 h | 129 nM
1.022 h | 2.96 ppm
1.5 h | 101 nM
2 h | 79 nM
2.009 h | 0.691 ppm
2.015 h | 1.22 ppm
2.5 h | 62 nM
3 h | 61 nM
3.5 h | 54 nM
4 h | 49 nM
4.021 h | 0.521 ppm
4.039 h | 1.03 ppm
4.5 h | 43 nM
5 h | 42 nM
5.996 h | 0.868 ppm
6 h | 33 nM
6.02 h | 0.517 ppm
7 h | 27 nM
7.979 h | 0.777 ppm
8 h | 21 nM
9 h | 21 nM
10 h | 16 nM
10.1 h | 0.554 ppm
326 s | 12.3 ppm

human [17]
Details | concentration in blood [ng/mL]
0 h, duration: 6 hr | 1310
0.2145 h, duration: 4 hr | 2070
0.2337 h, duration: 4 hr | 1290
0.4864 h, duration: 4 hr | 1450
0.9849 h, duration: 4 hr | 714
0.9924 h, duration: 4 hr | 513
1.967 h, duration: 4 hr | 333
1.979 h, duration: 4 hr | 268
3.961 h, duration: 4 hr | 170
18 h, duration: 6 hr | 1100
22 s, duration: 4 hr | 1870
24 h, duration: 6 hr | 562
29.5 min, duration: 4 hr | 851
42 h, duration: 6 hr | 1490
48 h, duration: 6 hr | 1230
66 h, duration: 6 hr | 2060
72 h, duration: 6 hr | 1320
90 h, duration: 6 hr | 1660
96 h, duration: 6 hr | 1370
160 h, duration: 6 hr | 921

concentration in blood [ng/mL], human [17], during exposure
Details | -6 h | -3.502 h | -3.499 h | -3.014 h | -3.003 h | -2.006 h | -1.997 h | -1.011 h | -1.009 h
duration: 4 hr | – | 1670 | 881 | 1250 | 2120 | 2530 | 1520 | 1690 | 2830
duration: 6 hr | 11.9 | – | – | – | – | – | – | – | –

O=S(=O)([O-])C(F)(F)C(F)(F)C(F)(F)C(F)(F)C(F)(F)C(F)(F)C(F)(F)C(F)(F)F [Perfluorooctane Sulfonate]
Details | concentration in brain [ng/g] | concentration in kidney [ng/g] | concentration in liver [ng/g] | concentration in plasma [ng/mL]
Rat [18] | 3430 | – | – | –
Rat [19] | – | – | 29100 | –
Rat [21] | – | – | 9070 | –
Rat [23] | – | – | – | 428
Rat [24] | – | 38400 | – | –
Rat [25] | – | – | – | 4920

concentration in plasma [ng/mL]
Details | 1 h | 12 h | 192 h | 1200 h | 1704 h
Rat [20] | 4460 | – | 2800 | – | 848
Rat [22] | – | 4020 | – | 875 | –
